These results are taken from ChEMBL document CHEMBL5661979, “Pharmacological inhibition of BMK1 suppresses tumor growth through promyelocytic leukemia protein” (Cancer Cell, 2010).

Data set [1] can be described thus: Plasma concentration in Sprague-Dawley rat at 2 mg/kg, po measured after 8 hrs by LC-MS/MS analysis. Type of data set: ADME, organism-based.
In data set [2] the target is T1, Mitogen-activated protein kinase kinase kinase kinase 2 (Homo sapiens) (UniProt Q12851).
T1 sequence (whole entry): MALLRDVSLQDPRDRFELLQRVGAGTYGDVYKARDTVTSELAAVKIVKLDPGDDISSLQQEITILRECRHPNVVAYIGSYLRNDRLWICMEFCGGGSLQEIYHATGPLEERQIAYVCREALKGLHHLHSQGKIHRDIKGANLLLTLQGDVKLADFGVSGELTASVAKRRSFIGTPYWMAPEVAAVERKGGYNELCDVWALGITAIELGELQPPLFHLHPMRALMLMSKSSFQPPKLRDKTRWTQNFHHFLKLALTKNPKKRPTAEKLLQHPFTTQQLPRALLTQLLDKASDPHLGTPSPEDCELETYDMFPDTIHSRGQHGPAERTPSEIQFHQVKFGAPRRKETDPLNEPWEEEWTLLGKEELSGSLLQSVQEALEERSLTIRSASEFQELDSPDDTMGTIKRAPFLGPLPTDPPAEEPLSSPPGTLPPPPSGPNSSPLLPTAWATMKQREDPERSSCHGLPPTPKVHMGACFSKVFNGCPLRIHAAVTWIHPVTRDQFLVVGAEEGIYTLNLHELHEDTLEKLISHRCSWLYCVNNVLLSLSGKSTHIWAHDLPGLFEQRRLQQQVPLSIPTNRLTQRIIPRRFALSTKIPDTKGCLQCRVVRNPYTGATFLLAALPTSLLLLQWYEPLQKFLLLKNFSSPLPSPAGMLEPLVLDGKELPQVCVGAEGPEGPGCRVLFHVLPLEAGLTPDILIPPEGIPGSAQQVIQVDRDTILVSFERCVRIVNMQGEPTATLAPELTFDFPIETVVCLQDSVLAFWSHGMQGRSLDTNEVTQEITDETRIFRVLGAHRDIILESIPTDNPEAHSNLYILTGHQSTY
Put plainly: Inhibition of GCK in human HeLa cells lysate at 50 uM pre incubated for 15 mins followed by ADP acyl phosphate probe addition and measured after 10 mins by LC-MS/MS analysis relative to control. Type of data set: subcellular. Conditions: time 25.0 min.

Data set [3] concerns the target Serine/threonine-protein kinase LATS2 (Homo sapiens) (UniProt Q9NRM7). Put plainly: Inhibition of LATS2 in human HeLa cells lysate at 2 uM pre incubated for 15 mins followed by ADP acyl phosphate probe addition and measured after 10 mins by LC-MS/MS analysis relative to control. Conditions: time 25.0 min. The class given is subcellular.
Data set [4] deals with Serine/threonine-protein kinase ULK3 (Homo sapiens, UniProt Q6PHR2). Put plainly: Inhibition of ULK3 in human HeLa cells lysate pre incubated for 15 mins followed by ADP acyl phosphate probe addition and measured after 10 mins by LC-MS/MS analysis. The class given is subcellular.
Serine/threonine-protein kinase ULK3, sequence (Q6PHR2 whole entry): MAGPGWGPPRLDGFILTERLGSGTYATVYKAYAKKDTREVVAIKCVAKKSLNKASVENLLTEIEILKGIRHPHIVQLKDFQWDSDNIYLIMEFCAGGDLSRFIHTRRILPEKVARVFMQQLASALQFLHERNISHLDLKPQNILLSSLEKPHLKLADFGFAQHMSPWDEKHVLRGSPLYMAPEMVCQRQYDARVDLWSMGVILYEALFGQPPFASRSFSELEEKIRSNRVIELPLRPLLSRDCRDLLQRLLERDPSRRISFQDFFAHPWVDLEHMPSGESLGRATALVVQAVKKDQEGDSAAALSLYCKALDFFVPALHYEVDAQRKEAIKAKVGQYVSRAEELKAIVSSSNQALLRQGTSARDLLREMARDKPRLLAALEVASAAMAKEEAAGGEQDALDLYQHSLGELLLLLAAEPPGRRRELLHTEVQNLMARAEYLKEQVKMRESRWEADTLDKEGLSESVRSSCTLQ
Data set [5] deals with Serine/threonine-protein kinase Nek7 (Homo sapiens, UniProt Q8TDX7). Put plainly: Inhibition of NEK7 in human HeLa cells lysate pre incubated for 15 mins followed by ADP acyl phosphate probe addition and measured after 10 mins by LC-MS/MS analysis. The class given is subcellular.
Serine/threonine-protein kinase Nek7, sequence (Q8TDX7 whole entry): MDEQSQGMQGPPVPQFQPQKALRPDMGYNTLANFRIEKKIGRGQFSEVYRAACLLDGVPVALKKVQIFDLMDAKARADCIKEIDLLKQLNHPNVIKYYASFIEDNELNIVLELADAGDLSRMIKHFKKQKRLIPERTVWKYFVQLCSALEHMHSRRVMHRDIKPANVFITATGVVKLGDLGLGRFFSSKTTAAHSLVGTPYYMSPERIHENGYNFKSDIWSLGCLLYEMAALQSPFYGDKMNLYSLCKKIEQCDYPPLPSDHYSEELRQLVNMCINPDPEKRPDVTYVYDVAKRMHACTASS
The target of data set [6] is T2, Dual specificity mitogen-activated protein kinase kinase 4 (Homo sapiens) (UniProt P45985).
T2 sequence (whole entry): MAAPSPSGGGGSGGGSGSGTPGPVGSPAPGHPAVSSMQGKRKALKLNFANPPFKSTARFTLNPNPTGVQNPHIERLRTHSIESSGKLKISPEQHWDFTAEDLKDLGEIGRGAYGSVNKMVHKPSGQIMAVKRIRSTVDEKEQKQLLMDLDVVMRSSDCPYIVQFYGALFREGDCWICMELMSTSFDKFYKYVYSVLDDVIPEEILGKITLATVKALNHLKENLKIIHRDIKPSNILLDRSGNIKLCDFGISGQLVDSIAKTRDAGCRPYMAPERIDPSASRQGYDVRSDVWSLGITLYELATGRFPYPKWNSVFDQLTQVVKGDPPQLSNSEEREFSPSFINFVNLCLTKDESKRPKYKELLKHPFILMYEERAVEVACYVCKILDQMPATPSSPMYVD
Put plainly: Inhibition of MAP2K4 in human HeLa cells lysate at 50 uM pre incubated for 15 mins followed by ADP acyl phosphate probe addition and measured after 10 mins by LC-MS/MS analysis relative to control. The class given is subcellular. The note with it: time 25.0 min.

Data set [7] has as its target Epidermal growth factor receptor (Homo sapiens, UniProt P00533). Put plainly: Inhibition of EGFR in human HeLa cells lysate at 50 uM pre incubated for 15 mins followed by ADP acyl phosphate probe addition and measured after 10 mins by LC-MS/MS analysis relative to control. Type of data set: subcellular. The note with it: time 25.0 min.
The target in data set [8] is T3, Ribosomal protein S6 kinase alpha-1 (Homo sapiens, UniProt Q15418). Put plainly: Inhibition of RSK1 domain 2 in human HeLa cells lysate at 50 uM pre incubated for 15 mins followed by ATP acyl phosphate probe addition and measured after 10 mins by LC-MS/MS analysis relative to control. Type of data set: subcellular. Conditions: time 25.0 min.
T3 sequence (Q15418 whole entry, the tested form may be a part): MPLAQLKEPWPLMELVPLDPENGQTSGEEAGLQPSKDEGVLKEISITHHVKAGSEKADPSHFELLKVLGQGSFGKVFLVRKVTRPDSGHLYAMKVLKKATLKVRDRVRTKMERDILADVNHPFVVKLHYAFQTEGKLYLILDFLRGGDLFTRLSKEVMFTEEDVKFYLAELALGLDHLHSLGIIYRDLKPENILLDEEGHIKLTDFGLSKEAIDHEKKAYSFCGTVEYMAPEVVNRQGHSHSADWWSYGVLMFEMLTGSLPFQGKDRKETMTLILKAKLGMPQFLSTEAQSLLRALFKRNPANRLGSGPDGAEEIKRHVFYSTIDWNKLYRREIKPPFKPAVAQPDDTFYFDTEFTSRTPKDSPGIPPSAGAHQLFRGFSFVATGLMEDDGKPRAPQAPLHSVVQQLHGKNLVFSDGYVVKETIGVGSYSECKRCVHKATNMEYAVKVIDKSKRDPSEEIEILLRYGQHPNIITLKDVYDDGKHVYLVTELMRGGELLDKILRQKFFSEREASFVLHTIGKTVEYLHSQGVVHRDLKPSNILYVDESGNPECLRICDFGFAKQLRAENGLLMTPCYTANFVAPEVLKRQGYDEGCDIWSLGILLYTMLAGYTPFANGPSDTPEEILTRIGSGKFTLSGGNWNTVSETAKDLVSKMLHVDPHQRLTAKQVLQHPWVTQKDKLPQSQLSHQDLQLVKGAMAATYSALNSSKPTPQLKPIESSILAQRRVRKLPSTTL
For data set [9], the target named is AMPK alpha1/alpha2 (Homo sapiens, UniProt P54646+Q13131). Put plainly: Inhibition of AMPKalpha1/2 in human HeLa cells lysate at 2 uM pre incubated for 15 mins followed by ATP acyl phosphate probe addition and measured after 10 mins by LC-MS/MS analysis relative to control. The class given is subcellular. Conditions: time 25.0 min. The essentials:
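HeLa cell lysates (5 mg/mL total protein) were preincubated with inhibitor at 0, 0.8, 2, 10 or 50 μM for 15 min. ATP or ADP acylphosphate probe was then added (5 μM final) for 10 min, and reactions were stopped with urea. Up to four fragment ions per kinase probe-peptide were quantified by targeted MS. % inhibition was taken relative to untreated lysate. Run in duplicate.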

For data set [10], the target named is Serine/threonine-protein kinase 10 (Homo sapiens, UniProt O94804). Put plainly: Inhibition of LOK in human HeLa cells lysate pre incubated for 15 mins followed by ATP acyl phosphate probe addition and measured after 10 mins by LC-MS/MS analysis. Type of data set: subcellular.
Serine/threonine-protein kinase 10, sequence (O94804 whole entry): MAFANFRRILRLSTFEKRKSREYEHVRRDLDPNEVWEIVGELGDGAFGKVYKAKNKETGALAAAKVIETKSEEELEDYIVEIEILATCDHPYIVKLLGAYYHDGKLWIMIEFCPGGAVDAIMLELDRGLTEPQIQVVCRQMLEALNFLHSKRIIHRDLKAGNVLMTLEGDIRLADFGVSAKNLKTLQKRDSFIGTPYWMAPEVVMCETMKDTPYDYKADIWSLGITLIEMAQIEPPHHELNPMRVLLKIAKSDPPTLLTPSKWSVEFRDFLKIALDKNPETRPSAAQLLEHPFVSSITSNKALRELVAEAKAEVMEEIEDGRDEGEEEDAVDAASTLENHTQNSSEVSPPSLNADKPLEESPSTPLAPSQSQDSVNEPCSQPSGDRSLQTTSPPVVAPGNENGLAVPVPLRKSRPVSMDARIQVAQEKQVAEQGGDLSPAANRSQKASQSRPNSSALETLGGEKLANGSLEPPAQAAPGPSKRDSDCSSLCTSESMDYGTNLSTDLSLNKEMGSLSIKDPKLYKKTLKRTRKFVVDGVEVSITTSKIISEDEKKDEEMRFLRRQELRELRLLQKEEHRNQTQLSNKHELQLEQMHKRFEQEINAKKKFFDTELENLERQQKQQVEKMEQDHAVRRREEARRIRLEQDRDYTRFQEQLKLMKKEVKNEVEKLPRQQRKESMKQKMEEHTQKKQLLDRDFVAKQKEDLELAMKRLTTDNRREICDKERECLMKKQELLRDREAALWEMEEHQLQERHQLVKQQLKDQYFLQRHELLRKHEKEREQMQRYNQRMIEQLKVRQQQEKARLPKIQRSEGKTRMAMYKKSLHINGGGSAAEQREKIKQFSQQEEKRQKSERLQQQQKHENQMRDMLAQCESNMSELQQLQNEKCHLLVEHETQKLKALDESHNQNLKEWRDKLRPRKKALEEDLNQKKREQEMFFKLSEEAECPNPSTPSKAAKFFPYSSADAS
Data set [11] is described as follows: Inhibition of MSK1/2 in human HeLa cells lysate at 2 uM pre incubated for 15 mins followed by ADP acyl phosphate probe addition and measured after 10 mins by LC-MS/MS analysis relative to control. Conditions: 25 min, condition cancer.
Data set [12] has as its target Cyclin-dependent kinase 9 (Homo sapiens, UniProt P50750). Put plainly: Inhibition of CDK9 in human HeLa cells lysate at 2 uM pre incubated for 15 mins followed by ADP acyl phosphate probe addition and measured after 10 mins by LC-MS/MS analysis relative to control. The class given is subcellular. Conditions: time 25.0 min. The procedure, abridged: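 KiNativ profiling in HeLa lysate (5 mg/mL total protein). Lysate incubated 15 min with inhibitor at 50, 10, 2, 0.8 or 0 μM. ATP or ADP acylphosphate probe then added (5 μM final) and reacted 10 min. Reaction stopped with urea and analysed by targeted MS, using up to four fragment ions per kinase peptide-probe conjugate. % inhibition taken against untreated lysate. Run in duplicate.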

The target of data set [13] is Ribosomal protein S6 kinase alpha-5 (Homo sapiens, UniProt O75582). Put plainly: Inhibition of MSK1 domain 1 K2 site in human HeLa cells lysate pre incubated for 15 mins followed by ADP acyl phosphate probe addition and measured after 10 mins by LC-MS/MS analysis. Type of data set: subcellular.
Ribosomal protein S6 kinase alpha-5, sequence (O75582 whole entry, the tested form may be a part): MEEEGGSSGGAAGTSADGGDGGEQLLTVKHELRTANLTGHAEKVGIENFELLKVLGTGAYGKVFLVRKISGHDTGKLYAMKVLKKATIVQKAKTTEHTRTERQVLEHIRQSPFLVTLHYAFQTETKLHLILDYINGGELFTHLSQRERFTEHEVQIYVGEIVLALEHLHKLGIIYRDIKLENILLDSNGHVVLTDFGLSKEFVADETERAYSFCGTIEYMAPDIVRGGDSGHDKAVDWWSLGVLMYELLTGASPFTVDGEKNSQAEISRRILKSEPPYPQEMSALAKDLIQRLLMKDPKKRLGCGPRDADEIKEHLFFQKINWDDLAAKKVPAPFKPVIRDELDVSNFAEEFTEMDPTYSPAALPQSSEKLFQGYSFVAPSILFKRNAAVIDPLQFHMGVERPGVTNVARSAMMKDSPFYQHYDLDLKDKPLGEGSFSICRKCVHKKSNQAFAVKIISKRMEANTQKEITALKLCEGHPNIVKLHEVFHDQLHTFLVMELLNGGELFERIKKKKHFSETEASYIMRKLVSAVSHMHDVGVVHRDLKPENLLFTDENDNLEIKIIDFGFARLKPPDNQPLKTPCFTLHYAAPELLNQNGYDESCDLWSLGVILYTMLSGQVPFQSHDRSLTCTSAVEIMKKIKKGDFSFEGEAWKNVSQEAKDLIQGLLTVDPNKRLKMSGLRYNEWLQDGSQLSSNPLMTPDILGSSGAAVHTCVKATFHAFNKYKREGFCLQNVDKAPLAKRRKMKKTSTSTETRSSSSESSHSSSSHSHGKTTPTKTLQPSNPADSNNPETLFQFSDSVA
The target of data set [14] is T3, Ribosomal protein S6 kinase alpha-1. Put plainly: Inhibition of RSK1 domain 2 K1 site in human HeLa cells lysate at 10 uM pre incubated for 15 mins followed by ADP acyl phosphate probe addition and measured after 10 mins by LC-MS/MS analysis relative to control. The class given is subcellular. The note with it: time 25.0 min.

Epidermal growth factor receptor, sequence (P00533 whole entry, the tested form may be a part): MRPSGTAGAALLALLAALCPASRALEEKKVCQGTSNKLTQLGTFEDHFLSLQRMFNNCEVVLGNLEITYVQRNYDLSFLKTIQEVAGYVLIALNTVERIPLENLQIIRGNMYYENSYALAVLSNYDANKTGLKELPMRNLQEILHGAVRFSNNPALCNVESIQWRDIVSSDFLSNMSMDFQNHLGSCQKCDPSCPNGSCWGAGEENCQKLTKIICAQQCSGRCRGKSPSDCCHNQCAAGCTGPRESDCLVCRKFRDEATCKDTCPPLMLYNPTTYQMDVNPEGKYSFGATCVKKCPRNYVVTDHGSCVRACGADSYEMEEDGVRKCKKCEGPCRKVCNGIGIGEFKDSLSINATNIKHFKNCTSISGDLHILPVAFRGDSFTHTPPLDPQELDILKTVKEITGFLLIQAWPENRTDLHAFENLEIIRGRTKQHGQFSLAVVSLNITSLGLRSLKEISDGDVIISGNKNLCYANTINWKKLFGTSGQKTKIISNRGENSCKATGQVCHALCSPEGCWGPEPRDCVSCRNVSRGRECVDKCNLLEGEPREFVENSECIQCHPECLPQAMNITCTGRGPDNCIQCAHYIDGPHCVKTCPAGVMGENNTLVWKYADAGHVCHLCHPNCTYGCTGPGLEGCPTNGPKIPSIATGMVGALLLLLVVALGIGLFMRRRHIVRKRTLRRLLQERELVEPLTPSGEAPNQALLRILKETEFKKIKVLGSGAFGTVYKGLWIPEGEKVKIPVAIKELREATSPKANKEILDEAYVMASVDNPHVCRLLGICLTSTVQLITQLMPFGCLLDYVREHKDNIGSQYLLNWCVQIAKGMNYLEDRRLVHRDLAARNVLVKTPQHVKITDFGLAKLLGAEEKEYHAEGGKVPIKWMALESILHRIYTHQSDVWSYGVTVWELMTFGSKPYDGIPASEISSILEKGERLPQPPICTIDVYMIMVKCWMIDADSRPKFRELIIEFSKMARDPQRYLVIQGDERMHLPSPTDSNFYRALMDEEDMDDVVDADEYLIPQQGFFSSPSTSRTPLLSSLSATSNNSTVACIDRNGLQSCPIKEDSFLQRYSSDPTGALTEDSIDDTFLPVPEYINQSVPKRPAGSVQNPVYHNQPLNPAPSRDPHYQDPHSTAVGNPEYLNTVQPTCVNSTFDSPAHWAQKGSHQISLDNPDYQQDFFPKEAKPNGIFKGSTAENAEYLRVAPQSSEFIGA
Cyclin-dependent kinase 9, sequence (P50750 whole entry, the tested form may be a part): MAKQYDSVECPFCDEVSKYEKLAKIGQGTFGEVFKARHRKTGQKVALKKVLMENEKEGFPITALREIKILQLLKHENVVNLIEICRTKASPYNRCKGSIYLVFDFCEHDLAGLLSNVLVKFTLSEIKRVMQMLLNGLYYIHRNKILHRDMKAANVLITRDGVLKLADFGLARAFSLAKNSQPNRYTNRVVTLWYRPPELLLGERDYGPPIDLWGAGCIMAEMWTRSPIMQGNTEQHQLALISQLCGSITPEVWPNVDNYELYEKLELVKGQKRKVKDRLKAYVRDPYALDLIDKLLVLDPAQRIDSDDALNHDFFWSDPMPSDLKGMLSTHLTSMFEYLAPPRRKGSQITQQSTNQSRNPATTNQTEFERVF

For orientation: inhibition means the relative decrease from the control value, in per cent. One may read the IC50 as the concentration that inhibits the measured activity by half. In the case of `CCOc1cc(N2CCC(O)CC2)ccc1Nc1ncc2c(n1)N(C)c1ccccc1C(=O)N2C`, the concentration at 8 h in [1] amounted to 34 nM. Also, the inhibition in data set [2] was 34.5%; in data set [3] it was -4%; in data set [6] it was 3.1%; in data set [7], 5.9%; in data set [8], 73.1%; in [9], -0.7%. Further, the inhibition was 0.8% in [12] and 23.4% in data set [14]. In addition, the half-maximal inhibitory concentration (IC50) in [4], in data set [5], in data set [10] and in data set [13] was greater than 50 µM in each case. For the same molecule, the inhibition at 2 µM in data set [11] amounted to 23.1%.
